In test [1] the test system is Mus musculus. Nature of the test: Minimal effective s.c. dose to reverse Scopolamine induced amnesia in mouse passive-avoidance test.
The species named for test [2] is Mus musculus. As to the kind of experiment: Change in the latency time on day 1 to that of day 2. The class given is functional. Put shortly: (§1)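 Mouse light/dark step-through test with a pitfall floor: entering the dark room drops the mouse 40 cm into 10 °C water. Latencies in s are taken at training and at retention 24 h later, capped at 120 s. Mice not entering within 60 s are excluded. Dosing is sc 20 min before training, in saline or DMSO/H2O vehicle.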

The species named for test [3] is Mus musculus. Nature of the test: Latency time on 2nd (post-treatment) day of mouse passive-avoidance test. It counts as functional. Summed up:
as §1

The species entered for test [4] is Mus musculus. As to the kind of experiment: Latency time on 1st day of mouse passive-avoidance test. Further: test concentration or dose not given here. It counts as functional. Summed up: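 Mouse light/dark step-through test with a pitfall floor: entering the dark room drops the mouse 40 cm into 10 °C water. Mice not entering within 60 s are excluded. Dosing is sc 20 min before training, in saline or DMSO/H2O vehicle.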

Test [5] concerns Mus musculus. As to the kind of experiment: Minimal effective dose to reverse Scopolamine induced amnesia, when given ip in mouse passive avoidance test. It counts as functional. Summed up:
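Mouse passive avoidance (light/dark box) with a pitfall floor: entering the dark room drops the mouse 40 cm into 10 °C water. Test drugs were given in a 1-to-10 dilution series 20 min before training. […] Retention was tested at 24 h, with a 120 s maximum. Mice not entering within 60 s at training were excluded. The read-out is the retention minus training latency (s).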

Test [6] deals with Mus musculus. Nature of the test: Minimal effective dose to reverse Scopolamine induced amnesia, when given sc in mouse passive avoidance test; Dose limited by solubility problems. The class given is functional.

Each structure is given as a SMILES string. A value given as a limit tells only on which side of the number the result lay.

Regarding `O=C1CC[C@@H]2CN(S(=O)(=O)c3ccc(F)cc3)CCN12`, in test [1], the Dose stood at 0.001 mg/kg. Further, in test [2], the Delta latency time is recorded as 93.8 s. The Latency time in test [3] was found to be 104.4 s; in test [4], 19.7 s.
In turn, `O=C1CC[C@@H]2CN(Cc3ccc(F)cc3)CCN12` yielded a Dose in test [1] above 10 mg/kg.
As for `O=C(c1ccc(F)cc1)N1CCN2C(=O)CC[C@@H]2C1`, in test [1], the Dose came out at 10 mg/kg. Also, in test [2], the Delta latency time is 77.2 s. The Latency time in test [3] was found to be 88.9 s; in test [4] it was 11.7 s.
Consider `Cc1ccc(C(=O)N2CCN3C(=O)CC[C@@H]3C2)cc1`, for which the Dose in test [1] was 1 mg/kg. The molecule further had a Delta latency time in test [2] of 84.5 s. In addition, the values for the Latency time in test [3] and in test [4] were 100.1 s and 15.6 s, respectively.
On the same counts, the results for `O=C1CC[C@@H]2CN(S(=O)(=O)c3ccc([N+](=O)[O-])cc3)CCN12` are 10 mg/kg, 75.4 s, 89.2 s and 13.8 s.
Turning to `Cc1ccc(S(=O)(=O)N2CCN3C(=O)CC[C@@H]3C2)cc1`, in test [1], the Dose worked out at 1 mg/kg. In test [2], this molecule registered a Delta latency time of 80.5 s. Moreover, the Latency time in test [3] came to 95.6 s; in test [4], 15.1 s.
The molecule `NC(=O)CN1CCCC1=O` came in with a Delta latency time in test [2] of 91.2 s. The Dose in test [5] was 30 mg/kg. Further, the results for the Latency time in test [3] and in test [4] were 108.8 s and 17.6 s, respectively.
Regarding `COc1ccc(C(=O)N2CCN3C(=O)CC[C@@H]3C2)cc1`, the Dose in test [6] is above 1 mg/kg.
Turning to `O=C(c1ccc(Cl)cc1)N1CCN2C(=O)CC[C@@H]2C1`, in test [1], the Dose is 10 mg/kg. In test [2], this molecule displayed a Delta latency time of 85.4 s. The results for the Latency time in test [3] and in test [4] were 103.7 s and 18.3 s, respectively.
The molecule `O=C(c1ccc([N+](=O)[O-])cc1)N1CCN2C(=O)CC[C@@H]2C1` yielded a Dose in test [1] of 10 mg/kg. This molecule also showed a Delta latency time in test [2] of 78.2 s. Besides, the Latency time in test [3] turned out to be 96.2 s; in test [4], 18 s.
As to `O=C1CC[C@@H]2CN(S(=O)(=O)c3ccc(Cl)cc3)CCN12`, the Dose in test [6] is above 0.1 mg/kg.
Molecule `O=C1CC[C@@H]2CN(Cc3ccccc3)CCN12` yielded a Dose in test [1] of 1 mg/kg. Moreover, the Delta latency time in test [2] came out at 63.2 s. The values for the Latency time in test [3] and in test [4] were 77.4 s and 14.2 s, respectively.
`COc1ccc(S(=O)(=O)N2CCN3C(=O)CC[C@@H]3C2)cc1` showed a Dose in test [1] of 0.1 mg/kg. The molecule further showed a Delta latency time in test [2] of 103.5 s. The Latency time in test [3] is 118.3 s; in test [4], 14.8 s.
In turn, `O=C1CC[C@@H]2CN(S(=O)(=O)c3ccccc3)CCN12` came in with a Dose in test [6] above 10 mg/kg.
In test [1], `O=C(c1ccccc1)N1CCN2C(=O)CC[C@@H]2C1` showed a Dose of 1 mg/kg. In test [2], this molecule showed a Delta latency time of 85.2 s. The values for the Latency time in test [3] and in test [4] were 102 s and 16.8 s, respectively.
On the same counts, the results for `C[C@@H]1C[C@@H]2CN(C(=O)c3ccccc3)CCN2C1=O` (relative stereo) are 1 mg/kg, 65.8 s, 83.5 s and 17.7 s.
`C[C@H]1C[C@@H]2CN(C(=O)c3ccccc3)CCN2C1=O` (relative stereo) gave a Dose in test [1] of 1 mg/kg. The same molecule came in with a Delta latency time in test [2] of 85.2 s. Also, the Latency time in test [3] was found to be 99.5 s; in test [4] it was 14.3 s.
For `C[C@H]1C[C@@H]2CN(C(=O)c3ccc(F)cc3)CCN2C1=O` (relative stereo), the Dose in test [1] amounted to 0.1 mg/kg. For the same molecule, in test [2], the Delta latency time was 85.6 s. The Latency time in test [3] is given as 107.4 s; in test [4], 21.8 s.
In test [1], `C[C@@H]1C[C@@H]2CN(S(=O)(=O)c3ccc(F)cc3)CCN2C1=O` (relative stereo) returned a Dose of 0.1 mg/kg. For the same molecule, in test [2], the Delta latency time was found to be 96.5 s. Also, the values for the Latency time in test [3] and in test [4] were 118.4 s and 21.9 s, respectively.
For `C[C@H]1C[C@@H]2CN(S(=O)(=O)c3ccccc3)CCN2C1=O` (relative stereo), in that order: 10 mg/kg, 73 s, 91.3 s and 18.3 s.
For `C[C@H]1C[C@@H]2CN(S(=O)(=O)c3ccc(F)cc3)CCN2C1=O` (relative stereo), in that order: 0.1 mg/kg, 78 s, 94.9 s and 16.9 s.
In test [1], `C[C@@H]1C[C@@H]2CN(S(=O)(=O)c3ccccc3)CCN2C1=O` (relative stereo) returned a Dose of 1 mg/kg. The Delta latency time in test [2] was 78.5 s. The figures for the Latency time in test [3] and in test [4] were 94.8 s and 13.6 s, respectively.
Regarding `C[C@@H]1C[C@@H]2CN(C(=O)c3ccc(F)cc3)CCN2C1=O` (relative stereo), the Dose in test [1] was 0.1 mg/kg. This molecule showed a Delta latency time in test [2] of 80 s. Further, the figures for the Latency time in test [3] and in test [4] were 104 s and 24 s, respectively.
For `CN1[C@@H]2C[C@@H](OC(=O)[C@H](CO)c3ccccc3)C[C@H]1[C@@H]1O[C@@H]12` [SCOPOLAMINE], the Delta latency time in test [2] is 27.9 s. The same molecule came in with a Dose in test [5] of 1.5 mg/kg. The molecule further came in with a Latency time in test [3] of 44.5 s.

The values above are taken from ChEMBL document CHEMBL1133180 (2000).
